Assay results collected from several papers.
Target: Dual specificity tyrosine-phosphorylation-regulated kinase 1A (DYRK1A, Homo sapiens, UniProt Q13627)

CC#CC(=O)N1CCC[C@H]1c1nc(-c2ccc(C(=O)Nc3ccccn3)cc2)c2c(N)nccn12  inhibition (enzyme activity, inhibitor; 1 µM): 3%
CCCCC(=O)Nc1ccc(-c2ccc3ncn(CCC)c(=O)c3c2)cn1  remaining binding (binding, competition with immobilised ligand; 0.5 µM): 81%
O=[N+]1C=CC(=C2C=CN([O-])C=C2)C=C1  inhibition (enzyme activity, inhibitor, ADP detection; 10 µM): 52.8%
CC(C)S(=O)(=O)c1ccc2nccc(Nc3ccc4sc(C5CCCC5)nc4c3)c2c1  activity vs control (enzyme activity, inhibitor; 1 µM): 103%
CN1CCN(C(=O)c2ccc(NC(=O)Nc3ccc(N(C)c4ccnc(Nc5ccc(CS(C)(=O)=O)cc5)n4)cc3)cc2)CC1  remaining binding (binding; 1 µM): 62%
C=CC(=O)N1CCC([C@@H]2CCNc3c(C(N)=O)c(-c4ccc(Oc5ccccc5)cc4)nn32)CC1  inhibition (cell-free assay; 1 µM): 3%
C=C(C)C1CCC(C)=C1COC(=O)c1cc([N+](=O)[O-])cc([N+](=O)[O-])c1 (stereo not shown)  inhibition (enzyme activity, inhibitor, ADP detection; 10 µM): 10.3%
C1=C/COCc2cc(ccc2OCCN2CCCC2)Nc2nccc(n2)-c2cccc(c2)COC/1  remaining binding (binding; 0.1 µM): 52%
C[C@H]1CC[C@H](n2c3cnccc3c3cnc(Nc4ccc5c(n4)CCN(C(=O)CO)C5)nc32)CC1  remaining signal (cell-free assay; 1 µM): 0%
CCOC(=O)c1c(NC(=O)CCC(=O)OC)sc2c1CCCC2  inhibition (enzyme activity, inhibitor, ADP detection; 10 µM): 18.3%
COc1ccc2oc(-c3ccc4nc(N)oc4c3)c/c(=N\c3ccccc3NC(=O)CCN)c2c1  remaining binding (binding, competition with immobilised ligand; 1 µM): 111%
c1cnc(-c2nnc3sc(C45CC6CC(CC(C6)C4)C5)nn23)cn1  inhibition (enzyme activity, inhibitor, ADP detection; 10 µM): 8.44%
CC(=O)ON=C1C=CC(=C(C#N)c2ccccc2)C=C1  activity vs control (enzyme activity, inhibitor, ADP detection; 2 µM): 99%
